Bioassay records (PubChem)
Jurkat NFkB inh = inhibitors of induced NF-kB luciferase reporter, primary screen, TCR NF-kB activation inhibitor project, cell-based, luminescence, uHTS; Jurkat, PMA/ionomycin-induced NF-kB luciferase reporter; inhibition, % at 4 µM; hit rate 0.53% among 330,000; in the data active = inhibition above about 50%
NR2E3 ag-1 = inhibitors of NR2E3-RetCOR corepressor binding, primary screen, NR2E3 agonist project, biochemical, TR-FRET, GST-NR2E3, biotin-RetCOR | hit rate 0.12% among 320,000 | AID 2300, 2010 | 1536-well | inhibition of corepressor binding, % at 4.78 µM | Photoreceptor-specific nuclear receptor (Homo sapiens), Q9Y5X4;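 active = percent inhibition above the cutoff of mean plus 3 SD of all tested compounds, set per screening campaign, cut at about 20% in these data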
Target sequence (Q9Y5X4 whole entry, looked up): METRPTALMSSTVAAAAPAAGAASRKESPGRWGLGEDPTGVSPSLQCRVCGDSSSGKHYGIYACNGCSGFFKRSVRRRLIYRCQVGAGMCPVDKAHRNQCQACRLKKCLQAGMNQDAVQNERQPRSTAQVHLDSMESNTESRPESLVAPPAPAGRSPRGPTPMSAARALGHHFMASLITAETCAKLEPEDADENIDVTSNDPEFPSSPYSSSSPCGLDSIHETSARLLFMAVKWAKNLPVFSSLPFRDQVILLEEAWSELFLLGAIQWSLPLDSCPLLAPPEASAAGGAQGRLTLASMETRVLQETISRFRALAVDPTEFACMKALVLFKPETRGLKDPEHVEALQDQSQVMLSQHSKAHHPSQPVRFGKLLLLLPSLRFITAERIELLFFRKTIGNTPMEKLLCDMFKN
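System: GST-tagged NR2E3 plus biotinylated RetCOR corepressor; Amount: 1.35 nM GST-tagged NR2E3 final; Dosing: single nominal compound dose of 4.8 µM; Schedule: 5 h incubation at 4 °C; Technique: TR-FRET with europium anti-GST and streptavidin-D2, 340 nm excitation; Controls: biotin wells as high control, 0.6% DMSO wells as low control.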
FGF22 binding = binders of human FGF22 protein, primary screen, FGF22 synaptogenesis inhibitor project, biophysical, thermal shift, single point; Fibroblast growth factor 22 (Homo sapiens), Q9HCT0; recombinant FGF22 thermal shift, SYPRO orange fluorescence; percent of sucrose octasulfate shift, DMSO zero; activity (Tm shift, normalised), % at 9.99 µM; hit rate 1.5% among 340,000;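 active = mean Tm shift, scaled 0 neutral to 100 positive control, at about 1.3% or above, every replicate too, limit read from the data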
Target sequence (Q9HCT0 whole entry, looked up): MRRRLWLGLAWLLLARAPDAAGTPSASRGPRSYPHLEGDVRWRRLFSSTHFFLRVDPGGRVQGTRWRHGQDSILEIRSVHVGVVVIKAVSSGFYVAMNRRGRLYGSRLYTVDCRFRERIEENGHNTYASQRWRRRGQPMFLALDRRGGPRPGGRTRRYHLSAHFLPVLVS
697 NFkB inh = inhibitors of PMA/ionomycin-induced NF-kB reporter, 697 cells, primary screen, B-cell NF-kB inhibitor project, cell-based, luminescence, uHTS. 697 B-cell NF-kB luciferase reporter, 16 h. inhibition, % at 4 µM. hit rate 0.33% among 330,000. AID 435022, 2010; in the data active = inhibition above about 35%
NR2E3 ag-2 = NR2E3 agonists in two-hybrid cells, primary screen, cell-based, luminescence, CHO-S, Gal4-NCOR/VP16-NR2E3; Photoreceptor-specific nuclear receptor (Homo sapiens), Q9Y5X4; luciferase; inhibition of corepressor binding, % at 3.98 µM; hit rate 0.35% among 360,000;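 active = inhibition above the mean of all tested compounds plus 3 SD, cut at about 70% in these data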;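 note: higher means lower luciferase signal from less NR2E3 corepressor binding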
miR122 inh = miR-122 Renilla sensor signal increase in Huh7, primary screen, miR-122 inhibitor project, cell-based, single point, plate reader; Huh7 miR-122 Renilla luciferase sensor, 48 h; neutral wells = 0, positive control = 100; activation (reporter increase), % at 12.5 µM; hit rate 0.3% among 340,000; AID 602342, 2012;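 active = mean replicate activation score at least 90 and every replicate individually at or above 90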;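 note: higher luciferase means less miR-122 activity so hits act as miR-122 inhibitors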
NR2E3 ag confirm = NR2E3 agonist confirmation in cells, cell-based, luminescence, CHO-S two-hybrid; shares compounds with NR2E3 ag-2; CHO-S mammalian two-hybrid NR2E3-NCOR, luciferase luminescence; inhibition, % at 3.98 µM; hit rate 51% among 2,300; AID 624378, 2012;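 active = average inhibition above a cutoff equal to the mean inhibition of all tested compounds plus one SD, cut at about 70% in these data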
VP16 counter = GAL4-VP16 reporter modulators, confirmation, counter-screen for NR2E3 agonist project, cell-based, luminescence, CHO-S, high throughput. hit rate 29% among 2,300. inhibition, % at 3.98 µM. shares compounds with NR2E3 ag-2. CHO-S GAL4-VP16 luciferase reporter;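 active = mean inhibition above a cutoff equal to the average over all tested compounds plus one standard deviation, cut at about 70% in these data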;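 note: luciferase from a UAS reporter driven by GAL4-VP16 transactivation; higher means less reporter light so more repression of VP16 activity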
Each line names hits and unclear results; the compound was inactive in the other large screens (follow-up assays come after a bar, where shown). In the library only some 2.2% were active in any assay of this set; here they are far more common.

COC(=O)[C@@H]1[C@@H](CO)[C@@H]2Cn3c(ccc(/C=C/c4ccccc4)c3=O)[C@H]1N2C(=O)C1CC1	none (no result: Jurkat NFkB inh, NR2E3 ag-1, 697 NFkB inh, NR2E3 ag-2, miR122 inh)
COC1CC2C=C(C)C=CC=CC(=O)NC(c3ccccc3)CC=CCCC(O)CC(=O)C2=C1O (stereo not drawn)	NR2E3 ag-2 103 (no result: Jurkat NFkB inh, NR2E3 ag-1, 697 NFkB inh, miR122 inh) | NR2E3 ag confirm 99 | VP16 counter 95
C=C1C(=O)O[C@H]2[C@H]1[C@H](OC(=O)CC(=O)O[C@@H]1C[C@@H](C)[C@@H]3C=CC(=O)[C@@]3(C)[C@H]3OC(=O)C(=C)[C@H]13)C[C@@H](C)[C@H]1C=CC(=O)[C@]12C	NR2E3 ag-2 78 | NR2E3 ag confirm 89 | VP16 counter 73
CC1CCOC(=O)C=CC=CC(=O)OC2CC3OC4C5OC5(C)C(O)CC4(COC(=O)C1O)C2(C)C31CO1 (stereo not drawn)	NR2E3 ag-2 102 (no result: Jurkat NFkB inh, NR2E3 ag-1, 697 NFkB inh) | NR2E3 ag confirm 99 | VP16 counter 99
N#Cc1cccc(-c2ccc([C@H]3[C@H]4CN(C(=O)Cc5cccnc5)CCCCN4[C@H]3CO)cc2)c1	none (no result: Jurkat NFkB inh, NR2E3 ag-1, 697 NFkB inh, NR2E3 ag-2)
COc1ccc(-c2ccc3n(c2=O)C[C@H]2[C@H](CO)[C@@H](C(=O)O)[C@@H]3N2C(=O)c2ccccc2F)cc1	none (no result: Jurkat NFkB inh, NR2E3 ag-1, 697 NFkB inh, NR2E3 ag-2, miR122 inh)
Oc1c(Cl)cccc1Cc1cc(Cl)cc(Cl)c1O	NR2E3 ag-2 98 (no result: Jurkat NFkB inh, NR2E3 ag-1, 697 NFkB inh, miR122 inh) | NR2E3 ag confirm 100 | VP16 counter 93
CC(O)C1C=CC=CC(=O)OC2CC3OC4C5OC5(C)C(O)CC4(COC(=O)C(O)C(C)CCO1)C2(C)C31CO1 (stereo not drawn)	NR2E3 ag-2 92 (no result: Jurkat NFkB inh, NR2E3 ag-1, 697 NFkB inh) | NR2E3 ag confirm 94 | VP16 counter inactive
O=C1CNC[C@H]2[C@@H](c3ccc(Br)cc3)[C@@H](CO)N12	none (no result: Jurkat NFkB inh, NR2E3 ag-1, 697 NFkB inh, NR2E3 ag-2, miR122 inh)
CC1=CC2OC3CC4OC(=O)C=CC=CC(=O)OCCC(C)C(O)C(=O)OCC2(CC1)C4(C)C31CO1 (stereo not drawn)	NR2E3 ag-2 103 (no result: Jurkat NFkB inh, NR2E3 ag-1, 697 NFkB inh) | NR2E3 ag confirm 101 | VP16 counter 100
CC1=CC2OC3CC4OC(=O)C=CC=CC(C(C)O)OCC(O)C5(C)OC5C(=O)OCC2(CC1O)C4(C)C31CO1 (stereo not drawn)	NR2E3 ag-2 102 (no result: Jurkat NFkB inh, NR2E3 ag-1, 697 NFkB inh) | NR2E3 ag confirm 98 | VP16 counter 98
COC(=O)[C@@H]1[C@@H](CO)[C@@H]2Cn3c(ccc(-c4ccccc4)c3=O)[C@H]1N2CC1CCOCC1	none (no result: Jurkat NFkB inh, NR2E3 ag-1, 697 NFkB inh, NR2E3 ag-2)
O=C(Cc1ccncc1)N1CCCCN2[C@@H](CO)[C@@H](c3ccc(C#Cc4ccccc4F)cc3)[C@@H]2C1	none (no result: Jurkat NFkB inh, NR2E3 ag-1, FGF22 binding, 697 NFkB inh, NR2E3 ag-2)
CCOC(=O)[C@]12Cc3cc(Cl)ccc3[C@H]1N(C1CCCCC1)C(=O)c1cc(OC)ccc12	NR2E3 ag-2 100 (no result: Jurkat NFkB inh, NR2E3 ag-1, 697 NFkB inh, miR122 inh) | NR2E3 ag confirm 99 | VP16 counter 78
C=C1C(=O)OC2CC(C)C3C=CC(=O)C3(C)C(O)C12 (stereo not drawn)	NR2E3 ag-2 92 (no result: Jurkat NFkB inh, NR2E3 ag-1, FGF22 binding, 697 NFkB inh) | NR2E3 ag confirm 99 | VP16 counter inactive
CCC1CN2CCc3cc(OC)c(OC)cc3C2CC1CC1NCCc2c1[nH]c1ccc(O)cc21 (stereo not drawn)	NR2E3 ag-2 102 (no result: Jurkat NFkB inh, NR2E3 ag-1, 697 NFkB inh) | NR2E3 ag confirm 99 | VP16 counter 99
COC(=O)[C@@H]1[C@@H](CO)[C@@H]2Cn3c(ccc(-c4ccccc4F)c3=O)[C@H]1N2Cc1ccncc1	none (no result: Jurkat NFkB inh, NR2E3 ag-1, 697 NFkB inh, NR2E3 ag-2)
CC=Cc1ccc2n(c1=O)C[C@H]1[C@H](CO)[C@@H](C(=O)OC)[C@@H]2N1C(=O)CC1CC1 (mixture of isomers)	none (no result: Jurkat NFkB inh, NR2E3 ag-1, 697 NFkB inh, NR2E3 ag-2)
COc1ccc(CC2C(=O)NC(C)C(=O)N(C)C3C(=O)N(C)C(Cc4ccc(O)c(c4)Oc4ccc(cc4)C3O)C(=O)NC(C)C(=O)NC(C)C(=O)N2C)cc1 (stereo not drawn)	NR2E3 ag-2 102 (no result: Jurkat NFkB inh, NR2E3 ag-1, 697 NFkB inh) | NR2E3 ag confirm 100 | VP16 counter 100
COC(=O)[C@H]1[C@H](CO)[C@H]2Cn3c(ccc(/C=C/c4ccccc4)c3=O)[C@@H]1N2C(=O)C1CC1	none (no result: Jurkat NFkB inh, NR2E3 ag-1, 697 NFkB inh, NR2E3 ag-2, miR122 inh)
